ChEMBL document CHEMBL3822422, “Discovery of the First α-Amino-3-hydroxy-5-methyl-4-isoxazolepropionic Acid (AMPA) Receptor Antagonist Dependent upon Transmembrane AMPA Receptor Regulatory Protein (TARP) γ-8” (J Med Chem, 2016)
pIC50: −log10 of the molar value.

What was measured:
[1] = Cmax in rat at 3 mg/kg, po; format: ADME, organism-based; set-up: dose 3 mg/kg, route oral; conditions: in vivo
In short: (§1)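 Rats dosed 1 mg/kg iv or 3 mg/kg po; plasma concentration–time profiles give AUC, CL, Vdss, Cmax, Tmax and absolute oral bioavailability; mean and SEM, n = 3.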

Rattus norvegicus [2] = assay: Anticonvulsant activity in po dosed Sprague-Dawley rat assessed as inhibition of pentylenetetrazole-induced clonic convulsions at 1 mg/kg administered 30 mins prior to PTZ dosing measured over 30 mins; format: functional
Rattus norvegicus [3] = organism: Rattus norvegicus; assay: Potency index, ratio of perampanel ED50 to compound ED50 for inhibition of pentylenetetrazole-induced clonic convulsions in Sprague-Dawley rat; format: functional
[4] = AUC in rat at 3 mg/kg, po; format: ADME, organism-based; conditions: in vivo; in short: as §1
Plasma [5] = assay: Plasma concentration in Sprague-Dawley rat at 10 mg/kg, po; format: ADME, organism-based; conditions: in vivo
Brain [6] = assay: Drug uptake in Sprague-Dawley rat brain at 3 mg/kg, po; format: ADME, organism-based; conditions: in vivo
In short: (§2)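 Rats dosed orally 1–30 mg/kg 30 min before iv bolus of non-radiolabelled tracer; brain taken 40 min after tracer; tracer in hippocampus (total binding) and cerebellum (null region) quantified by LC-MS/MS; occupancy by ratio method; brain exposure measured; n = 4 per group, mean ± SEM.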

[7] = Oral bioavailability in rat at 3 mg/kg; format: ADME, organism-based; conditions: in vivo; in short: as §1
Brain [8] = assay: Drug uptake in Sprague-Dawley rat brain at 10 mg/kg, po; format: ADME, organism-based; conditions: in vivo; in short: as §2
Rattus norvegicus [9] = assay: Receptor occupancy at TARP gamma-8 containing AMPA receptor in Sprague-Dawley rat at 10 mg/kg, po administered 30 mins prior to addition of 6-[2-Ethoxyethyl-[4-(2-pyridyl)thiazol-2-yl]amino]-3H-1,3-benzothiazol-2-one measured after 40 mins by […]; format: functional
Brain [10] = assay: Drug uptake in Sprague-Dawley rat brain at 1 mg/kg, po; format: ADME, organism-based; conditions: in vivo; in short: as §2
Glutamate receptor 1 [11] = target: T1, Glutamate receptor 1 (Homo sapiens, UniProt P42261); assay: Antagonist activity at human iGluA1 receptor flop isoform expressed in CHO-S cells coexpressing TARP gamma-2 assessed as inhibition of glutamate-induced increase in intracellular calcium levels after 2 mins followed by cyclothiazide/glutamate addition by fluo-4 AM dye based fluorescence imaging plate reader method; format: cell-based
T1 sequence (P42261 whole entry, canonical isoform): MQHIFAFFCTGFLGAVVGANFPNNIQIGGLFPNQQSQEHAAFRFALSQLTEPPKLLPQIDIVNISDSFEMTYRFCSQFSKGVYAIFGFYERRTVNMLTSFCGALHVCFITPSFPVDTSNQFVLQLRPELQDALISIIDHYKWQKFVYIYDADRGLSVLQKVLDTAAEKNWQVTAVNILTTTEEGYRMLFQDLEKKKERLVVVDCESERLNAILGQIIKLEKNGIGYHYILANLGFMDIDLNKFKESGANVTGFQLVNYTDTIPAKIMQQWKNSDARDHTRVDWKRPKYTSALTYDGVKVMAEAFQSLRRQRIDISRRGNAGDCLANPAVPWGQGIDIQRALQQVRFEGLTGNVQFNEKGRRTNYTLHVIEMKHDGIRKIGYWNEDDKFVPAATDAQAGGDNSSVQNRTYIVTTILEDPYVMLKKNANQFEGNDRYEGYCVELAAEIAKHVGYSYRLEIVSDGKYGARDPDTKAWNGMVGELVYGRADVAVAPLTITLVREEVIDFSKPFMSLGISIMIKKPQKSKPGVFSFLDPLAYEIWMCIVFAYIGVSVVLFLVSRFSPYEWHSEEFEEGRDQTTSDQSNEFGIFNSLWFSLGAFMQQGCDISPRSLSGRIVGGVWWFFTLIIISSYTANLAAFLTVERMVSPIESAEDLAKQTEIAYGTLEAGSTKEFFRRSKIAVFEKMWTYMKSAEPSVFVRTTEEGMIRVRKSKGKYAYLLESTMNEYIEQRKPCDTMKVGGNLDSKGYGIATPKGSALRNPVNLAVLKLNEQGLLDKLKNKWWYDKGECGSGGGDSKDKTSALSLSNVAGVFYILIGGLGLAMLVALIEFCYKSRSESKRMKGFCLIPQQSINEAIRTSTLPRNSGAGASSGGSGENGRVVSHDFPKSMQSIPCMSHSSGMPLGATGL

Glutamate receptor 1 [12] = target: T1, Glutamate receptor 1; assay: Antagonist activity at human iGluA1 receptor flip isoform expressed in CHO-S cells assessed as inhibition of glutamate-induced increase in intracellular calcium levels after 2 mins followed by cyclothiazide/glutamate addition by fluo-4 NW dye based fluorescence imaging plate reader method; format: cell-based
Cytochrome P450 1A2 = target: T2, Cytochrome P450 1A2 (Homo sapiens, UniProt P05177); assay: Inhibition of human CYP1A2; format: ADME
T2 sequence (P05177 whole entry): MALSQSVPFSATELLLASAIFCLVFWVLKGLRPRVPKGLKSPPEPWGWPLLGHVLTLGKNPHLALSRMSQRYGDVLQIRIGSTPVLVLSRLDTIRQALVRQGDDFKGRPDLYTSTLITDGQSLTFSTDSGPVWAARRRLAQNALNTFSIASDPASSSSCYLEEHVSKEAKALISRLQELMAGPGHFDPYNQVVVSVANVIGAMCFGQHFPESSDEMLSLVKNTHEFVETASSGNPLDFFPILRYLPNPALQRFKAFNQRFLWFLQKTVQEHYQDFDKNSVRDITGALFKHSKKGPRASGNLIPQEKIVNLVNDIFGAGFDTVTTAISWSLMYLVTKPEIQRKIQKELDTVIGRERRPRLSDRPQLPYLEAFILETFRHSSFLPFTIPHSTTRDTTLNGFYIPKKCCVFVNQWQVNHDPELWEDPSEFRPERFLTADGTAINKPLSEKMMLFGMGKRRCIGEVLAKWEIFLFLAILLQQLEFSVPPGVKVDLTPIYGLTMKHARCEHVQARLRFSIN

Brain [13] = assay: Drug uptake in Sprague-Dawley rat brain at 30 mg/kg, po; format: ADME, organism-based; conditions: in vivo; in short: as §2
Rattus norvegicus [14] = assay: Receptor occupancy at TARP gamma-8 containing AMPA receptor in Sprague-Dawley rat at 3 mg/kg, po administered 30 mins prior to addition of 6-[2-Ethoxyethyl-[4-(2-pyridyl)thiazol-2-yl]amino]-3H-1,3-benzothiazol-2-one measured after 40 mins by […]; format: functional
Glutamate receptor 1 [15] = target: T1, Glutamate receptor 1; assay: Antagonist activity at human iGluA1 receptor flop isoform expressed in CHO-S cells coexpressing TARP gamma-8 and human EAAT3 assessed as inhibition of glutamate-induced increase in intracellular calcium levels after 2 mins followed by cyclothiazide/glutamate addition by fluo-4 AM dye based fluorescence imaging plate reader method; format: cell-based
In short: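 Transiently transfected CHO-S cells (human GluA1Q flop with TARP γ-8 and human EAAT3, DNA ratio 2:3), frozen, thawed, plated overnight at 37 °C; Fluo-4 AM loading 2 h at 22 °C. Compound added, then 2 min later glutamate (5 μM final); cyclothiazide (20 μM) plus glutamate (45 μM) 2 min after. FLIPR Ca2+ read; inhibition relative to 167 μM nonselective antagonist and buffer baseline; four-parameter logistic IC50; mean ± SEM, n ≥ 2.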

Plasma [16] = assay: Plasma concentration in Sprague-Dawley rat at 3 mg/kg, po; format: ADME, organism-based; conditions: in vivo
Rattus norvegicus [17] = assay: Anticonvulsant activity in po dosed Sprague-Dawley rat assessed as inhibition of pentylenetetrazole-induced clonic convulsions at 10 mg/kg administered 30 mins prior to PTZ dosing measured over 30 mins; format: functional
[18] = Tmax in rat at 3 mg/kg, po; format: ADME, organism-based; conditions: in vivo; in short: as §1
[19] = AUC in rat at 1 mg/kg, iv; format: ADME, organism-based; conditions: in vivo; in short: as §1
[20] = Volume of distribution at steady state in rat at 1 mg/kg, iv; format: ADME, organism-based; conditions: in vivo, read-out: Vdss; in short: as §1
Rattus norvegicus [21] = assay: Toxicity in Sprague-Dawley rat assessed as motor impairment up to 100 mg/kg, po by inverted screen test; format: organism-based; conditions: in vivo
In short: (§3)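 Rats given compound orally (10 or 100 mg/kg), scored on inverted screen for motor impairment; plasma exposure measured; ≥4 rats/group, mean ± SEM; TD50 used with PTZ ED50 for protective index.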

[22] = Toxicity in po dosed Sprague-Dawley rat assessed as motor impairment by inverted screen test; format: organism-based; conditions: in vivo; in short: as §3
[23] = Clearance in rat; format: ADME, organism-based; conditions: in vivo
Rattus norvegicus [24] = assay: Anticonvulsant activity in po dosed Sprague-Dawley rat assessed as inhibition of pentylenetetrazole-induced clonic convulsions administered 30 mins prior to PTZ dosing measured over 30 mins; format: functional
Rattus norvegicus [25] = assay: Receptor occupancy at TARP gamma-8 containing AMPA receptor in Sprague-Dawley rat at 1 mg/kg, po administered 30 mins prior to addition of 6-[2-Ethoxyethyl-[4-(2-pyridyl)thiazol-2-yl]amino]-3H-1,3-benzothiazol-2-one measured after 40 mins by […]; format: functional
Plasma [26] = assay: Plasma concentration in Sprague-Dawley rat at 30 mg/kg, po; format: ADME, organism-based; conditions: in vivo
Plasma [27] = assay: Plasma concentration in Sprague-Dawley rat at 100 mg/kg, po; format: ADME, organism-based; conditions: in vivo; in short: as §3
Rattus norvegicus [28] = assay: Receptor occupancy at TARP gamma-8 containing AMPA receptor in Sprague-Dawley rat at 30 mg/kg, po administered 30 mins prior to addition of 6-[2-Ethoxyethyl-[4-(2-pyridyl)thiazol-2-yl]amino]-3H-1,3-benzothiazol-2-one measured after 40 mins by […]; format: functional
Rattus norvegicus [29] = assay: Anticonvulsant activity in po dosed Sprague-Dawley rat assessed as inhibition of pentylenetetrazole-induced clonic convulsions at 3 mg/kg administered 30 mins prior to PTZ dosing measured over 30 mins; format: functional
Plasma [30] = assay: Plasma concentration in Sprague-Dawley rat at 1 mg/kg, po; format: ADME, organism-based; conditions: in vivo
[31] = Clearance in rat at 1 mg/kg, iv; format: ADME, organism-based; conditions: in vivo; in short: as §1
Rattus norvegicus [32] = assay: Protective index, ratio of TD50 for motor impairment to ED50 for inhibition of pentylenetetrazole-induced clonic convulsions in po dosed Sprague-Dawley rat
In short: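 PI = inverted screen TD50 divided by PTZ ED50. For the ED50, rats were dosed orally 30 min before PTZ (35 mg/kg, sc), with n = 10 per group. Read-out was % block of clonic convulsions; ED50 given with 95% confidence limits.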

With `C[C@@H](c1ccc2[nH]c(=O)sc2c1)c1ccn(-c2ccc(OCCO)cn2)n1` the Cmax [1] was 628 ng/mL, the inhibition in vivo at 1 mg/kg (Rattus norvegicus [2]) was 40% and the “Ratio ED50” value (Rattus norvegicus [3]) was 10. The AUC [4] was 4220 ng·h/mL, the Cp (Plasma [5]) was 3360 ng/mL and the Drug uptake (Brain [6]) was 477 ng/g. The bioavailability [7] was 97%, the Drug uptake (Brain [8]) was 1526 ng/g and the Occ (Rattus norvegicus [9]) was 68%. The Drug uptake (Brain [10]) was 133 ng/g, the pIC50 (Glutamate receptor 1 [11]) was 4.16 and the pIC50 (Glutamate receptor 1 [12]) was 4.08. The pIC50 (Cytochrome P450 1A2) was < 5.00, the Drug uptake (Brain [13]) was 2400 ng/g and the Occ (Rattus norvegicus [14]) was 69%. For the same compound, the pIC50 (Glutamate receptor 1 [15]) was 7.19, the Cp (Plasma [16]) was 1269 ng/mL and the inhibition in vivo at 10 mg/kg (Rattus norvegicus [17]) was 100%. For the same compound, the Tmax [18] was 1.3 h, the AUC [19] was 1470 ng·h/mL and the Vd [20] was 1.28 L/kg. The Activity (Rattus norvegicus [21]) was “Non-toxic”, the TD50 [22] was 3.8 mg/kg and the clearance [23] was 11.4 mL/min/kg. For the same compound, the ED50 (Rattus norvegicus [24]) was 1.7 mg/kg, the inhibition (Rattus norvegicus [24]) was “Dose-dependent effect” and the Occ (Rattus norvegicus [25]) was 45%. It also gave a Cp (Plasma [26]) of 1780 ng/mL, a Cp (Plasma [27]) of 8342 ng/mL and an Occ (Rattus norvegicus [28]) of 96%. The inhibition in vivo at 3 mg/kg (Rattus norvegicus [29]) was 80%, the Cp (Plasma [30]) was 377 ng/mL and the clearance [31] was 11.4 mL/min/kg. For the same compound, the “Ratio TD50/ED50” value (Rattus norvegicus [32]) was >58.
